Assay results pooled from the literature.
Each line is one published result; the experiments were not run side by side.
Cell line: MCF7
Effect on: cell growth or viability

Compound | assay | conditions | quantity | value
CC(=NNC(=O)c1ccccc1O)c1ccc(Nc2nnc(-c3ccc(Cl)cc3)c3ccccc23)cc1 | MTT | 0.312 µM, 24 h | viability | 99.3%
C[C@@H]1CC[C@@H]([C@](C)(O)CNCc2ccccc2)[C@H](OCc2ccccc2)C1 | MTT | 10 µM, 72 h | inhibition | 97.6%
O=C(Nc1ccccc1)Nc1ccc(Oc2nnc(-c3ccc(Cl)cc3)c3ccccc23)cc1 | MTT | 0.312 µM, 24 h | viability | 11.3%
O=C(CCn1c(=O)ccc2ccccc21)N1CCOCC1 | MTT | 100 µM, 48 h | inhibition | 90.5%
C[C@H](Nc1ccc2c(c1)OCCn1cc(N3C(=O)OC[C@H]3C(F)F)nc1-2)C(N)=O | – | 5 days | EC50 | 19.3 nM
CC(=NNC(=S)Nc1ccccc1)c1ccc(Nc2nnc(-c3ccc(Cl)cc3)c3ccccc23)cc1 | MTT | 10 µM, 24 h | viability | 3.45%
COc1cccc2c1C(=O)c1c(O)c3c(c(O)c1C2=O)C[C@@](O)(C(=O)CO)C[C@@H]3O[C@H]1C[C@H](N)[C@H](O)[C@H](C)O1 | MTT | – | GI50 | 7.32 µM
CC(=O)Nc1ccc(/C(C)=N/N=c2\sc(C(C)=O)nn2-c2ccc(C)cc2)cc1 | MTT | 1.25 µM | viability | 49.5%
C[C@@H]1CC[C@@H]([C@@](O)(CNCc2ccccc2)COCc2ccccc2)[C@H](OCc2ccccc2)C1 | MTT | 10 µM, 72 h | inhibition | 94.8%
CC(=O)c1c(C)c2cnc(Nc3ccc(N4CCNCC4)cn3)nc2n(C2CCCC2)c1=O | – | 5 days | EC50 | 38.3 nM
Cc1ccc(-c2cc(-c3c(Cl)cccc3Cl)c3c(=O)[nH]c(=O)[nH]c3n2)cc1 | MTT | 48 h | IC50 | 39 µM
C[C@@H]1CC[C@@H]([C@](O)(CNCc2ccccc2)COCc2ccc(F)cc2)[C@H](OCc2ccc(F)cc2)C1 | MTT | 10 µM, 72 h | inhibition | 95.7%
COc1ccc(-c2cc(-c3ccc(OC)cc3)c3c(=O)n(C)c(=O)n(C)c3n2)cc1 | MTT | 48 h | IC50 | 18.6 µM
O=C(Nc1ccc(Oc2nnc(-c3ccc(Cl)cc3)c3ccccc23)cc1)c1cccc([N+](=O)[O-])c1 | MTT | 0.625 µM, 24 h | viability | 9.78%
C[C@@H]1CC[C@@H]([C@](O)(CNCc2cccc3ccccc23)COCc2ccccc2)[C@H](OCc2ccccc2)C1 | MTT | 30 µM, 72 h | inhibition | 87.7%
Cc1nc(Nc2ccc3c(c2)/C(=C/c2ccccc2C)C(=O)N3C)c2ccccc2n1 | MTT | – | IC50 | 21.4 µM

Compound | assay | conditions | quantity | value
CC(=O)Nc1ccc(Oc2nnc(-c3ccc(Cl)cc3)c3ccccc23)cc1 | MTT | 0.625 µM, 24 h | viability | 4.91%
COc1ccc(COC[C@@](O)(CNCc2ccccc2)[C@@H]2CC[C@@H](C)C[C@H]2OCc2ccc(OC)cc2)cc1 | MTT | 30 µM, 72 h | inhibition | 102%
COc1ccc(-c2cc(-c3ccc(C)cc3)nc3[nH]c(=O)[nH]c(=O)c23)cc1OC | MTT | 48 h | IC50 | 26.6 µM
CC(=NNC(N)=S)c1ccc(Nc2nnc(-c3ccc(Cl)cc3)c3ccccc23)cc1 | MTT | 5 µM, 24 h | viability | 9.07%
CCOC(=O)c1nn(-c2cccc(Cl)c2)/c(=N/N=C(\C)c2ccc(NC(=O)c3ccccc3)cc2)s1 | MTT | 2.5 µM | viability | 2.67%
Cc1ccc(-c2cc(-c3ccc(Cl)c(F)c3)c3c(=O)[nH]c(=O)[nH]c3n2)cc1 | MTT | 48 h | IC50 | 14.6 µM
CC(=O)c1nn(-c2ccccc2Cl)/c(=N/N=C(\C)c2ccc(NC(=O)c3ccccc3)cc2)s1 | MTT | 10 µM | viability | 5.78%
O=C(NO)c1ccc(CNc2nc3cccc(-c4ccc5c(c4)OCO5)n3n2)cc1 | SRB | – | GI50 | 0.65 µM
C=CC(=O)NC1CCN(c2ncc3ncnc(Nc4ccc(Oc5ccc6c(c5)ncn6C)c(C)c4)c3n2)CC1 | – | – | EC50 | 5220 nM
Cc1nc(NC(=O)N2CCC[C@H]2C(N)=O)sc1-c1ccnc(C(C)(C)C(F)(F)F)c1 | – | 5 days | EC50 | 177 nM
Cc1ccc(-c2cc(-c3ccc(Cl)cc3)c3c(=O)[nH]c(=O)[nH]c3n2)cc1 | MTT | 48 h | IC50 | 9.67 µM
CC(=O)c1nn(-c2ccc(C)cc2)/c(=N/N=C(\C)c2ccc(NC(=O)c3ccccc3)cc2)s1 | MTT | 2.5 µM | viability | 6.47%
COc1cccc(CNC[C@@](C)(O)[C@@H]2CC[C@@H](C)C[C@H]2OCc2ccccc2)c1 | MTT | 10 µM, 72 h | inhibition | 76.8%
CC(=NNC(=O)c1ccccc1Br)c1ccc(Nc2nnc(-c3ccc(Cl)cc3)c3ccccc23)cc1 | MTT | 0.625 µM | cell death | 24.1%
COc1ccc(-c2cc(-c3cccc(Br)c3)c3c(=O)[nH]c(=O)[nH]c3n2)cc1 | MTT | 48 h | IC50 | 13.7 µM
C[C@@H]1CC[C@@H]([C@](C)(O)CNCc2cccc3ccccc23)[C@H](OCc2ccccc2)C1 | MTT | 10 µM, 72 h | inhibition | 61.5%
